Consider 6 molecules from article PMC3068019 (EMBO Molecular Medicine, 2010).

Each structure is given as a SMILES string.

One series deals with Q111 cells. Nature of the series: 3-NP toxicity, LIVE/DEAD viability assay, Q111 cells. The format is cell-based, mouse.
The subject of series [1] is PGC-1α mRNA, Q111 striatal cells. Nature of the series: PGC-1α mRNA by quantitative RT-PCR, Q111 cells. The format is cell-based, mouse. In outline: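 Total RNA (2 µg) from Q7/Q111 striatal cells, run either by TaqMan one-step RNA-to-Ct or by Superscript III reverse transcription followed by TaqMan gene expression assays on real-time PCR. Quantified by the delta-delta CT method, normalised to 18S […].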

A further series concerns Caspase. Particulars: ref Bailey & Johnson, 2006; Jeitner et al, 2005; cited from earlier work.
The next series has as its system glutathione. As to conditions: ref Mao et al, 2006; cited from earlier work.
In the next series the test system is HD model mice. Particulars: ref Karpuj et al, 2002; Fox et al, 2004; cited from earlier work.
For a further series, the system named is DNAJB10. Particulars: ref Karpuj et al, 2002; cited from earlier work.
For the next series, the system named is Caenorhabditis elegans. As to conditions: ref Borrell-Pages et al, 2006; cited from earlier work.
Series [2] relates to DNAJ (HSJ1b), striatal neurons. Particulars: ref Borrell-Pages et al, 2006, cited from earlier work.
In a further series the test system is BDNF. Particulars: ref Borrell-Pages et al, 2006; cited from earlier work.
In the next series the test system is PGC-1α. Particulars: ref Milnerwood et al, 2010; Okamoto et al, 2009; cited from earlier work.

For the molecule `O=C(O)CC[N+](=O)[O-]` [3-NP, 3-nitropropionic acid], the “toxicity of 3-NP, Q111 compared with Q7 cells” value in the series on Q111 cells (3-NP 10 mM for 48 h) is listed as “more toxic to Q111 cells than to Q7 cells”.

For `CCCC(=O)O` [NaBu, Sodium butyrate], the “effect on PGC-1α mRNA levels” value in series [1] is reported as “increased the mRNA levels of PGC-1α”.

As for `CC(/C=C/C(=O)NO)=C\[C@@H](C)C(=O)c1ccc(N(C)C)cc1` [TSA, Trichostatin A], the “effect on PGC-1α mRNA levels” value in series [1] is given as “increased the mRNA levels of PGC-1α”.

As to `NCCSSCCN` [cystamine], in the series on Caspase, the caspase inhibition result is recorded as “caspase inhibition”. Also, the glutathione levels result with glutathione is listed as “increases levels of the versatile antioxidant glutathione”. Moreover, in the series on HD model mice, the “neuroprotection in HD models” value is “neuroprotective”. Moreover, the “DNAJB10 in treated mice” value in the series on DNAJB10 is “increased”. Besides, in the series on Q111 cells (not shown, cell line not stated), the “protection against 3-NP toxicity” value is “protect against 3-NP toxicity”.

As for `NCCS` [cysteamine], the “protection of worms from toxic effects of mhtt” value in the series with Caenorhabditis elegans is given as “protected worms”. For the same molecule, the DNAJB10 levels result in series [2] is “normalize DNAJB10 levels”. Further, the “DNAJ (HSJ1b) transcription and protein levels” value in series [2] (striatal neurons in vitro) is “increased”. Also, the “trafficking of BDNF” value in the series with BDNF is “enhanced”.

For `CC12CC3CC(C)(C1)CC(N)(C3)C2` [memantine], in the series on PGC-1α, the “transcriptional dysregulation of PGC-1α induced by extrasynaptic glutamate” value is on record as “appears to prevent transcriptional dysregulation of PGC-1α”.
